Data: ChEMBL document CHEMBL4364266, “Design, synthesis and biological evaluation of novel 2,3,4,9-tetrahydro-1H-pyrido[3,4-b]indole triazole derivatives as potent TRPV1 antagonists” (Eur J Med Chem, 2019)
Active and inactive are the calls of the source.

What was measured:
[1] = biological target: T1, Transient receptor potential cation channel subfamily V member 1 (Homo sapiens, UniProt Q8NER1); experiment: Antagonist activity at low pH-induced human recombinant TRPV1 expressed in CHO-K1 cells co-expressing aequorin at 50 uM incubated for 2.5 mins in presence of ATP followed by hydrochloride addition at pH 5 by luminescence assay relative to control; format: cell-based
How it was run: (§1)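 Aequorin cells expressing recombinant human TRPV1 were loaded with coelenterazine for 4 h in the dark. Assay buffer was DMEM-F12 with 15 mM HEPES (pH 7.0) and 0.1% BSA. Cells were added to compound and incubated 2.5 min, then challenged with capsaicin or with HCl at pH 5.0, and luminescence was read at once. Digitonin (100 µM) and ATP (50 µM) served as reference blanks. Mean ± SEM of at least three experiments.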

[2] = Volume of distribution in Sprague-Dawley rat at 10 mg/kg, po measured up to 12 hrs by UPLC-QTOF/MS analysis; format: ADME, organism-based; settings: in vivo
How it was run: (§2)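 Male Sprague-Dawley rats (220-250 g, n = 3), jugular vein cannulated 1 day before dosing and fasted overnight. Given 10 mg/kg by oral gavage as a suspension in 0.5% sodium carboxymethyl cellulose. Jugular blood drawn at 0.25, 0.5, 1, 2, 4, 6, 8 and 12 h into heparin tubes. Plasma deproteinized with acetonitrile and analysed by UPLC-QTOF/MS. Parameters from a one-compartment model.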

[3] = Mean residence time in Sprague-Dawley rat at 10 mg/kg, po measured up to 12 hrs by UPLC-QTOF/MS analysis; format: ADME, organism-based; settings: in vivo; how it was run: as §2
[4] = AUC (0 to infinity) in Sprague-Dawley rat at 10 mg/kg, po measured up to 12 hrs by UPLC-QTOF/MS analysis; format: ADME, organism-based; set-up: dose 10 mg/kg, route oral, time infinity; settings: in vivo; how it was run: as §2
[5] = Elimination rate constant in Sprague-Dawley rat at 10 mg/kg, po measured up to 12 hrs by UPLC-QTOF/MS analysis; format: ADME, organism-based; settings: in vivo; how it was run: as §2
Mus musculus [6] = experiment: Antinociceptive activity in KM mouse model of acetic acid induced pain assessed as suppression of writhes at 1 to 10 mg/kg, po administered as single dose pretreated for 30 mins followed by acetic acid challenge and measured for 15 mins; format: functional, organism-based
Mus musculus [7] = experiment: Effect on body temperature in KM mouse assessed as increase in rectal temperature at 30 mg/kg, po administered as single dose measured every 30 mins for 120 mins by electric probe thermometer; format: functional, organism-based
How it was run: (§3)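 Male KM mice (n = 6) were dosed intragastrically with 30 mg/kg in 0.5% CMC-Na, or with vehicle. Body temperature was taken with an electric probe thermometer at 0, 30, 60, 90 and 120 min after dosing. Results given as temperature or as the change from 0 min, mean ± SEM, with Dunnett's test against vehicle.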

[8] = Absorption rate constant in Sprague-Dawley rat at 10 mg/kg, po measured up to 12 hrs by UPLC-QTOF/MS analysis; format: ADME, organism-based; settings: in vivo; how it was run: as §2
[9] = Tmax in Sprague-Dawley rat at 10 mg/kg, po measured up to 12 hrs by UPLC-QTOF/MS analysis; format: ADME, organism-based; settings: in vivo; how it was run: as §2
Mus musculus [10] = experiment: Antinociceptive activity in KM mouse model of capsaicin-induced pain assessed as reduction in paw licking time at 30 mg/kg, po administered as single dose pretreated for 30 mins followed by capsaicin challenge and measured for 5 mins; format: functional, organism-based
How it was run: (§4)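 Male KM mice (18-22 g, n = 6 per group) received 30 mg/kg intragastrically as a suspension in 0.5% CMC-Na, 30 min before testing. Capsaicin test: 20 µL capsaicin injected s.c. into the dorsal right hind paw, with paw licking time summed over 5 min. Writhing test: 0.6% acetic acid given i.p. at 0.1 mL/10 g, with writhes counted for 15 min. Tail-flick test: 12 s cut-off.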

Mus musculus [11] = experiment: Antinociceptive activity in KM mouse model of acetic acid induced pain assessed as suppression of writhes at 30 mg/kg, po administered as single dose pretreated for 30 mins followed by acetic acid challenge and measured for 15 mins; format: functional, organism-based; how it was run: as §4
Mus musculus [12] = experiment: Antinociceptive activity in KM mouse model of thermal-induced nociception assessed as increase in latency to tail withdrawal at 30 mg/kg, po administered as single dose pretreated for 30 mins; format: functional, organism-based; how it was run: as §4
[13] = Elimination half-life in Sprague-Dawley rat at 10 mg/kg, po measured up to 12 hrs by UPLC-QTOF/MS analysis; format: ADME, organism-based; settings: in vivo, read-out: beta t1/2 (converted); how it was run: as §2
Mus musculus [14] = experiment: Antinociceptive activity in KM mouse model of thermal-induced nociception assessed as increase in latency to tail withdrawal at 1 to 10 mg/kg, po administered as single dose pretreated for 30 mins; format: functional, organism-based
Mus musculus [15] = experiment: Antinociceptive activity in KM mouse model of capsaicin-induced pain assessed as reduction in paw licking time at 1 to 10 mg/kg, po administered as single dose pretreated for 30 mins followed by capsaicin challenge and measured for 5 mins; format: functional, organism-based
[16] = Cmax in Sprague-Dawley rat at 10 mg/kg, po measured up to 12 hrs by UPLC-QTOF/MS analysis; format: ADME, organism-based; set-up: dose 10 mg/kg, route oral; settings: in vivo; how it was run: as §2
[17] = Clearance in Sprague-Dawley rat at 10 mg/kg, po measured up to 12 hrs by UPLC-QTOF/MS analysis; format: ADME, organism-based; settings: in vivo; how it was run: as §2
[18] = biological target: T1, Transient receptor potential cation channel subfamily V member 1; experiment: Antagonist activity at capsaicin-induced human recombinant TRPV1 expressed in CHO-K1 cells co-expressing aequorin incubated for 2.5 mins in presence of ATP followed by capsaicin addition by luminescence assay; format: cell-based; how it was run: as §1
Mus musculus [19] = experiment: Effect on body temperature in KM mouse assessed as increase in rectal temperature at 30 mg/kg, po administered as single dose measured every 30 mins for 60 mins by electric probe thermometer; format: functional, organism-based; how it was run: as §3

T1 sequence (Q8NER1 whole entry): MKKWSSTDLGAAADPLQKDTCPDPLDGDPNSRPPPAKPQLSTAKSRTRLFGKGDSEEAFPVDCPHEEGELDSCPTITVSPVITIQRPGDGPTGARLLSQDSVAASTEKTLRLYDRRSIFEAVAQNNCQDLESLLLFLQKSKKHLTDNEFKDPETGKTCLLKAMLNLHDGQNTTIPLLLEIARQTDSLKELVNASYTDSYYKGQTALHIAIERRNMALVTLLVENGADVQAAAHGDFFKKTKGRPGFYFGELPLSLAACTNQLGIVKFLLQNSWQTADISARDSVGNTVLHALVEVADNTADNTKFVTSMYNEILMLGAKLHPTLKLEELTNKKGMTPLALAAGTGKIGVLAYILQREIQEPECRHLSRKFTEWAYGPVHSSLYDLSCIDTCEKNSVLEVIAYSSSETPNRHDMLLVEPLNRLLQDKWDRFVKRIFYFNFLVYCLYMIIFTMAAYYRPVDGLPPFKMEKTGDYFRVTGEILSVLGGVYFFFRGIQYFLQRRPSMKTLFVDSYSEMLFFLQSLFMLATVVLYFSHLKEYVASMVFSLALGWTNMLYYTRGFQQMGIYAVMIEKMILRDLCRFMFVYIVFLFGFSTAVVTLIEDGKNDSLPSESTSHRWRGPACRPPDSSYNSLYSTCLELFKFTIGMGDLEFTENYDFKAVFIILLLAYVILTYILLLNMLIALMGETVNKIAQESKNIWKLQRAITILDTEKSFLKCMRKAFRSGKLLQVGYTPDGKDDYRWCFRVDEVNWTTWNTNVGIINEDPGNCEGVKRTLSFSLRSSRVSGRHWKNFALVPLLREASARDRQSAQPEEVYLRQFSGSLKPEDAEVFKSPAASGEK

Structure (SMILES) | inhibition [1] | IC50 [18] | other results
Fc1ccc2c(c1)CCN2Cc1cn(-c2ccc(Cl)cc2)nn1 | 12% | – | –
Fc1cccc(-n2cc(CN3CCc4ccccc43)nn2)c1 | 35% | 19400 nM | –
CC(C)(C)c1ccc(-n2cc(CN3CCc4cc(Cl)ccc43)nn2)cc1 | 24% | 27100 nM | –
Cc1ccc(-n2cc(CN3CCc4c([nH]c5ccccc45)C3)nn2)c([N+](=O)[O-])c1 | 71% | – | –
O=[N+]([O-])c1cc(Cl)ccc1-n1cc(CN2CCc3c([nH]c4ccccc34)C2)nn1 | 67% | 394 nM | –
Cc1cc(C)c(-n2cc(CN3CCc4c([nH]c5ccccc45)C3)nn2)c(C)c1 | 13% | – | –
Clc1ncccc1-n1cc(CN2CCc3c([nH]c4ccccc34)C2)nn1 | 72% | 3490 nM | –
Clc1ccc(-n2cc(CN3CCc4ccccc43)nn2)cc1 | 42% | 12600 nM | –

The next lines start with results.

inhibition [1] | IC50 [18] | Structure (SMILES) | other results
62% | 89 nM | FC(F)(F)c1cccc(-n2cc(CN3CCc4c([nH]c5ccccc45)C3)nn2)c1 | Vd [2]: 30.4 L/kg; MRT [3]: 2.64 h; AUC(0-inf) [4]: 441 ng·h/mL; k el at 12 h [5]: 0.000208 s⁻¹; Activity (Mus musculus [6]): inactive; Activity (Mus musculus [7]): inactive; ka [8]: 0.77 h⁻¹; Tmax [9]: 1.3 h; Activity (Mus musculus [10]): Active; Activity (Mus musculus [11]): Active; Activity (Mus musculus [12]): Active; half-life [13]: 54 min; Activity (Mus musculus [14]): inactive; Activity (Mus musculus [15]): inactive; Cmax [16]: 123 ng/mL; CL/F [17]: 378 mL/min/kg
86% | 121 nM | O=[N+]([O-])c1ccc(-n2cc(CN3CCc4c([nH]c5ccccc45)C3)nn2)cc1 | Activity (Mus musculus [19]): Active; Activity (Mus musculus [6]): inactive; Activity (Mus musculus [10]): Active; Activity (Mus musculus [11]): Active; Activity (Mus musculus [12]): Active; Activity (Mus musculus [14]): inactive; Activity (Mus musculus [15]): inactive
71% | 416 nM | Clc1cccc(-n2cc(CN3CCc4c([nH]c5ccccc45)C3)nn2)c1 | –
73% | 341 nM | Clc1ccc(-n2cc(CN3CCc4c([nH]c5ccccc45)C3)nn2)cc1Cl | –
67% | 1540 nM | Cc1ccc(C)c(-n2cc(CN3CCc4c([nH]c5ccccc45)C3)nn2)c1 | –
71% | 385 nM | Fc1cccc(-n2cc(CN3CCc4c([nH]c5ccccc45)C3)nn2)c1 | –
74% | 494 nM | Fc1ccc(-n2cc(CN3CCc4c([nH]c5ccccc45)C3)nn2)cc1 | –
78% | 788 nM | Brc1ccc(-n2cc(CN3CCc4c([nH]c5ccccc45)C3)nn2)cc1 | –
64% | 1880 nM | COc1ccccc1-n1cc(CN2CCc3c([nH]c4ccccc34)C2)nn1 | –
64% | 243 nM | Clc1ccccc1-n1cc(CN2CCc3c([nH]c4ccccc34)C2)nn1 | –
74% | 1120 nM | COc1ccc(-n2cc(CN3CCc4c([nH]c5ccccc45)C3)nn2)cc1OC | –
57% | 232 nM | Fc1ccccc1-n1cc(CN2CCc3c([nH]c4ccccc34)C2)nn1 | –
